Source: publication PMC4424118 (Nature structural & molecular biology, 2015)

What was measured:
Format in all cases: cell-based
[1] = target: BB2 bombesin receptor (GRPR) (Homo sapiens, UniProt P30550); assay: TANGO β-arrestin recruitment assay, BB2
BB3 bombesin receptor = target: T1, BB3 bombesin receptor (Homo sapiens, UniProt P32247); assay: calcium mobilization assay, BB3-expressing cells
T1 sequence (P32247 1-399): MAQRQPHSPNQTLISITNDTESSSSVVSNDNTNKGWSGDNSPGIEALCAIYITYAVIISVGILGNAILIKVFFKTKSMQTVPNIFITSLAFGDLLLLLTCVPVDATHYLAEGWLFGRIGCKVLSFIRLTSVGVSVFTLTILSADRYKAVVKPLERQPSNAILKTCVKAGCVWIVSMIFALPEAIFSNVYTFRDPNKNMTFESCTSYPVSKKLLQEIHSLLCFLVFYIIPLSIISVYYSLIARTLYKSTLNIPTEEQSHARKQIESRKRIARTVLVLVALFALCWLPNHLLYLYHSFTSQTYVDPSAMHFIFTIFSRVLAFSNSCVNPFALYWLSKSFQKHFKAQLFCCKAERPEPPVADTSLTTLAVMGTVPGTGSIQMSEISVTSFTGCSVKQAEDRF
Method in brief: (§1)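 Cells were plated at 15,000/well on poly-L-lysine in DMEM with 500 ug/ml G-418 and 1% dialyzed FBS, then held overnight. Loading was with FLIPR Calcium 4 dye in HBSS/2.5 mM probenecid/20 mM HEPES, pH 7.4–7.8, for 45 min at 37°C plus 15 min at RT. Compounds (10 mM DMSO stocks) ran as 16-point 3-fold dilutions, final 10 μM–0.003 nM. Fluorescence was read 10 s before and 120 s after addition.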

BB2 bombesin receptor = BB2 bombesin receptor (Homo sapiens, UniProt P30550); assay: calcium mobilization assay, BB2-expressing cells
Chain of BB2 bombesin receptor (P30550 whole entry): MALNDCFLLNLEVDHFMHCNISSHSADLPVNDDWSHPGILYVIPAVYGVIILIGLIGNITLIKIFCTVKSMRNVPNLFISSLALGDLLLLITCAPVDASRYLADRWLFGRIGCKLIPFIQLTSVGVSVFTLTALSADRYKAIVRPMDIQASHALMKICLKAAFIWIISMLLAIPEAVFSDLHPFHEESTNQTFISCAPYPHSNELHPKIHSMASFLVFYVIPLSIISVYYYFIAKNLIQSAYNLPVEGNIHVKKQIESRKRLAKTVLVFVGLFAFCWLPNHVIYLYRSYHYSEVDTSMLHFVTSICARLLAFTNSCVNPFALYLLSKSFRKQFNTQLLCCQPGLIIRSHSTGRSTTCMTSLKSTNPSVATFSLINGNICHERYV
Method in brief: as §1

[2] = target: neuromedin B receptor (NMBR; also known as the BB1 bombesin receptor) (Homo sapiens, UniProt P28336); assay: TANGO β-arrestin recruitment assay, NMBR
Chain of UniProt P28336 (P28336 whole entry): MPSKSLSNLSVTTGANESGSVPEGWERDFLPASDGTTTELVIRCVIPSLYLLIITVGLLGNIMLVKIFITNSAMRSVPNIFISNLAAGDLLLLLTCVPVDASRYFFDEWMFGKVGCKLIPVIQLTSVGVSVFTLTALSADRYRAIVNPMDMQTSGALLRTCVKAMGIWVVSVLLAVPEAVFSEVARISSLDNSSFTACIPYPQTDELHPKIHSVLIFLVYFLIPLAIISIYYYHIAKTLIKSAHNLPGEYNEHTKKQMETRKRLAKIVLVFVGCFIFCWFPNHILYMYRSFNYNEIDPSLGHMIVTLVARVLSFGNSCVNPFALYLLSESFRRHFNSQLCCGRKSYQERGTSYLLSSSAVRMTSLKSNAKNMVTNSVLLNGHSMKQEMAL

[3] = target: neuromedin B receptor (NMBR; BB1) (Homo sapiens, UniProt P28336); assay: calcium-release; conditions: BB1-expressing cells
Chain of neuromedin B receptor (NMBR; BB1) (P28336 whole entry): as above

Chain of BB2 bombesin receptor (GRPR) (P30550 whole entry): as the sequence (P30550 whole entry) above

Q: For CC(C)(C)NC(=O)[C@@H]1C[C@@H]2CCCC[C@@H]2CN1C[C@@H](O)[C@H](Cc1ccccc1)NC(=O)[C@H](CC(N)=O)NC(=O)c1ccc2ccccc2n1 [Saquinavir, saquinavir], which “response of BB2 in the TANGO assay” value [1] is on record?
A: Its value is “insensitive”.

Q: What about the calcium mobilization response (BB3 bombesin receptor) of the same molecule?
A: The calcium mobilization response was “did stimulate a response”.

Q: And the calcium mobilization response (BB2 bombesin receptor)?
A: The calcium mobilization response was “did not stimulate a response”.

Q: And the “response of BB1 in the TANGO assay” value [2]?
A: Its value is “insensitive”.

Q: What about the calcium mobilization response [3] of the same molecule?
A: The calcium mobilization response was “did not stimulate a response”.
